Hits are enriched below; roughly 2.1% of the tested compounds scored in any of these assays.
PP5 inh – blocks human protein phosphatase 5 activity; P53041; purified PP5c, OMFP substrate fluorescence; inhibition, % at 6.7 µM; hit rate 0.18% among 320,000;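 active = inhibition above the campaign's mean inhibition across all tested compounds plus 3 SD, cut at about 9.5% in these data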
TDP2 absorb – blocks human TDP2 phosphodiesterase activity. O95551. hit rate 0.34% among 370,000. inhibition, % at 12.8 µM. recombinant TDP2, T5PNP hydrolysis, p-nitrophenol absorbance 415 nm;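 active = inhibition above the mean of all tested compounds plus 3 SD, set per campaign, cut at about 25% in these data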
Target sequence (O95551 whole entry, looked up): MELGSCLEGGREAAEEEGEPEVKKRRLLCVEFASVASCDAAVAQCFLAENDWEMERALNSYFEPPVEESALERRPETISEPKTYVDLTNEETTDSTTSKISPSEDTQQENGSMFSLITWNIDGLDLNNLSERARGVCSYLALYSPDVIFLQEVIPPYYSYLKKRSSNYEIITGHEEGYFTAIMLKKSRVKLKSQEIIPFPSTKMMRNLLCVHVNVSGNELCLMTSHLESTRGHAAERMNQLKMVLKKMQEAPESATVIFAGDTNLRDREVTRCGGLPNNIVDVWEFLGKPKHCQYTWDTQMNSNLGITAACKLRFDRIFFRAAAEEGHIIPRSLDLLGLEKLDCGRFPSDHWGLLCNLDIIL
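Assay system: Recombinant human TDP2 | Quantity: 120 nM TDP2 per well | Incubation: 2 h at 37 °C | Signal: Epi absorbance | Evaluation: Percent inhibition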
GSTO1 counter – GSTO1 inhibition, counter-screen for RBBP9 inhibitors. inhibition, % at 5.96 µM. hit rate 1.1% among 300,000. recombinant GSTO1, activity-based probe fluorescence polarization;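 active = inhibition above the campaign mean inhibition plus 3 SD, cut at about 35% in these data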
Apaf-1 inh – human Apaf-1 inhibition; O14727; reconstituted apoptosome caspase-3 activity, DEVD-Rh110 fluorescence; inhibition, % at 20 µM; hit rate 0.71% among 330,000; AID 489030; active = inhibition of at least 40% at 20 µM
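System: Apoptosome proteins | Medium: Hepes pH 7.5 with detergent and BSA | Also added: Cytochrome c trigger plus (Z-DEVD)2-Rh110 caspase-3 substrate | Incubation: 30 min compound preincubation, 50 min activation, room temperature | Detection: Rhodamine 110 fluorescence at Ex 480/Em 540 nm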
PP1 counter – PP1-alpha (human) inhibition in PP5 counter-screen. P62136. hit rate 0.9% among 320,000. purified PP1alpha, OMFP fluorescence. inhibition, % at 6.7 µM;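 active = inhibition above the mean inhibition of all tested compounds plus 3 SD, computed separately for each screening campaign, cut at about 15% in these data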
Large screens that a line does not name were inactive.

O=C(O)CCCNc1cc(N2CCC3(CC2)OCCO3)c2noc3c2c1C(=O)c1ccccc1-3	GSTO1 counter 54 (no result: TDP2 absorb)
Cc1cccc2cc(CN(Cc3ccco3)C(c3nnnn3CCc3ccccc3)C(C)C)c(=O)[nH]c12 (centres undefined)	PP1 counter 16
O=C(NN1C(=O)/C(=C/c2cc([N+](=O)[O-])ccc2O)SC1=S)c1ccccc1O	GSTO1 counter 67 (no result: TDP2 absorb)
O=S(=O)(Nc1ccc(O)c2ccccc12)c1ccc(Br)cc1	GSTO1 counter 61, Apaf-1 inh 57 (no result: TDP2 absorb)
CC(C)=C1C2CCC1C(C(=O)Nc1cc(C)cc(C)c1)C2C(=O)O (centres undefined)	none
O=[N+]([O-])c1ccc(N2CCN(Cc3ccccc3)CC2)c2c1no[n+]2[O-]	none (no result: PP5 inh, GSTO1 counter, Apaf-1 inh, PP1 counter)
Cc1ccccc1OCCN1C(=O)C(=O)c2cccc(C)c21	PP1 counter 16
O=c1cc(CSc2ccc(Cl)cc2)nc(-c2ccccc2)[nH]1	none
CC(C)(C)OC(=O)CNC(=O)c1[nH]cnc1C(=O)N[C@@H](CCCCNC(=O)OC(C)(C)C)C(=O)OC(C)(C)C	none
CCOC(=O)Cc1cc(=O)n2[nH]c(C)c(-c3ccccc3)c2n1	PP1 counter 15
Cc1ccc(OCCCN2C(=O)C(=O)c3cccc(C)c32)cc1	PP1 counter 16
CCc1cc(C(=O)Nc2nc(-c3ccccn3)cs2)sc1C	PP1 counter 16 (no result: GSTO1 counter)
COc1ccc(N2CCN(C(=O)c3ccc4c(c3)NC(=O)C(CSCc3cccc(F)c3)N4)CC2)cc1 (centres undefined)	PP1 counter 33 (no result: TDP2 absorb)
Cc1ccc(SCc2cc(=O)n(C)[nH]2)cc1	GSTO1 counter 53
O=[N+]([O-])c1cc([N+](=O)[O-])c2cc(-c3cccnc3)[nH]c2c1	TDP2 absorb 26
Cc1cc(C(=O)Nc2nc(-c3ccccn3)cs2)ccc1[N+](=O)[O-]	none
c1ccc(-c2sc3ccccc3c2-c2ccc(OCCN3CCCC3)cc2)cc1	Apaf-1 inh 78 (no result: PP5 inh, GSTO1 counter, PP1 counter)
Cc1cccc(N2CCN(C(=O)c3ccc4c(c3)NC(=O)C(CSCc3ccc(F)cc3)N4)CC2C)c1 (centres undefined)	PP1 counter 19 (no result: TDP2 absorb)
C[C@H]1[C@@H](NC(=O)C2CCCCC2)CC[C@@]23CCCN2C(=O)CCC[C@@H]13	none (no result: PP5 inh, GSTO1 counter, Apaf-1 inh, PP1 counter)
CCC(=O)Nc1ccc(C(=O)CSc2nnc(-c3ccc(NS(=O)(=O)CC)cc3)o2)cc1OC	PP1 counter 17
COC(=O)CCC(=O)OC1(C)C(=O)C2=CN(CCc3ccccn3)C(c3ccc(OC)cc3)=CC2=C(Br)C1=O (centres undefined)	GSTO1 counter 66, Apaf-1 inh 73 (no result: TDP2 absorb)
COc1ccc(N2CCN(C(=O)c3ccc4c(c3)NC(=O)C(CSCc3c(F)cccc3Cl)N4)CC2)cc1 (centres undefined)	PP1 counter 25 (no result: TDP2 absorb)
O=C(O)C1C2C=CC(O2)C1C(=O)Nc1ccccc1C(F)(F)F (centres undefined)	none
COc1ccc(-c2noc(-c3ccccc3C(=O)Nc3cccnc3)n2)cc1OC	none
CCOc1ccc(/C(O)=C2/C(=O)C(=O)N(c3ccccn3)C2c2ccc(C)cc2)c(C)c1 (centres undefined)	PP1 counter 17
O=c1cc(CSc2ccc(Cl)cc2)nc(-c2ccccn2)[nH]1	PP1 counter 16
Cc1oc(-c2ccc(F)cc2)cc1-c1nn2c(-c3ccoc3C)nnc2s1	PP1 counter 15
COc1c(Cl)cc(C(=O)NN)cc1Cl	none
O=C(Nc1nc(-c2ccccn2)cs1)c1cc(Cl)ccc1[N+](=O)[O-]	PP1 counter 16
CCCCCn1nnnc1C1(C)CCCC(=O)N1Cc1ccco1 (centres undefined)	none (no result: PP5 inh, GSTO1 counter, Apaf-1 inh, PP1 counter)
CC(=O)N1N=C(c2ccco2)CC1c1cccs1 (centres undefined)	none
COc1ccc(C2=NN(C(=O)COC(=O)c3ccc(NC(=O)CC#N)cc3)C(c3ccco3)C2)cc1 (centres undefined)	PP1 counter 16 (no result: GSTO1 counter)
O=S(=O)(c1ccc2ccccc2c1)N1CCOCC1	none
CCNC(=O)C[C@H]1CC[C@H]2[C@@H](COc3ccc(NC(=O)Nc4ccccc4)cc3C(=O)N2C)O1	none (no result: PP5 inh, GSTO1 counter, Apaf-1 inh, PP1 counter)
CCOC(=O)[C@@]12CCCC=C1N(CCc1ccc(Cl)cc1)C(=O)[C@H]2CC(=O)N1CCN(C(=O)c2ccco2)CC1	none (no result: PP5 inh, GSTO1 counter, Apaf-1 inh, PP1 counter)
COc1ccc(C)cc1S(=O)(=O)N1CC(C)OC(C)C1 (centres undefined)	none

Bioassay records: PubChem BioAssay, several laboratories
